From ChEMBL document CHEMBL1275600, “Prophylactic activity of intramuscular peramivir in mice infected with a recombinant influenza A/WSN/33 (H1N1) virus containing the H274Y neuraminidase mutation” (Antimicrob Agents Chemother, 2010) come the findings set out here.

Active and inactive are the calls of the source. The calls are words filed in the database; no cut-off is given here.

Data set [1] relates to Mus musculus. Put plainly: Toxicity against oseltamivir-resistant Influenza A/WSN/33 (H1N1) virus expressing neuraminidase H274Y mutant gene infected BALB/c mouse assessed as weight loss at 45 mg/kg, im once daily for 5 days measured after 14 days. In kind it is organism-based. Also noted: dose 45 mg/kg, route intramuscular. As to conditions: in vivo, 336 h. Summed up: (§1)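 Male BALB/c mice, groups of 12, received IM drug at 50 mg/ml in pH 3.0 buffered saline, starting 1 h before intranasal infection with 8 × 10^3 PFU of recombinant virus. Body weight was monitored daily for 14 days. Mean weight loss was compared across regimens by one-way ANOVA, with uninfected PBS-treated mice as reference.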

The test system of data set [2] is Influenza A virus. Put plainly: Antiviral activity against oseltamivir-resistant Influenza A/WSN/33 (H1N1) virus expressing neuraminidase H274Y mutant gene infected in BALB/c mouse assessed as survival of mouse at 45 mg/kg, im once daily for 5 days. Also on record: dose 45 mg/kg. The data set is classed as functional, organism-based. As to conditions: A/WSN/1933(H1N1). Summed up:
(§2)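 Male BALB/c mice, 6–8 weeks old and 20–25 g, were randomized by weight, 4 per cage, in groups of 12. Drug at 50 mg/ml in saline buffered to pH 3.0 was given by IM hip injection, first dose 1 h before challenge. Mice were infected intranasally under isoflurane with 8 × 10^3 PFU of cell-grown recombinant virus in 30 μl PBS. Mortality was recorded daily for 14 days.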

The test system of data set [3] is Influenza A virus. Put plainly: Antiviral activity against oseltamivir-resistant Influenza A/WSN/33 (H1N1) virus expressing neuraminidase H274Y mutant gene infected in BALB/c mouse assessed as survival of mouse at 90 mg/kg, im administered as single dose. The data set is classed as functional, organism-based. Also on record: dose 90 mg/kg. As to conditions: A/WSN/1933(H1N1). Summed up: as §2

Data set [4] deals with Influenza A virus. Description: Antiviral activity against oseltamivir-resistant Influenza A/WSN/33 (H1N1) virus expressing neuraminidase H274Y mutant gene infected in BALB/c mouse assessed as log reduction in lung viral titer at 45 mg/kg, im administered as single dose and measured after 4 days. The data set is classed as functional, A/WSN/1933(H1N1). As to conditions: route intramuscular. Summed up: (§3)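 Male BALB/c mice received IM drug at 50 mg/ml in pH 3.0 buffered saline, starting 1 h before intranasal infection with 8 × 10^3 PFU of recombinant virus. Subgroups of 4 were sacrificed on day 4. Lungs were homogenized in 2 ml PBS with antibiotics and spun at 600 × g for 10 min. Supernatants were plaque-titrated on MDBK cells in triplicate. Comparison to untreated infected mice used a two-tailed unpaired t test.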

Data set [5] has as its system Mus musculus. Description: Toxicity against oseltamivir-resistant Influenza A/WSN/33 (H1N1) virus expressing neuraminidase H274Y mutant gene infected BALB/c mouse assessed as weight loss at 90 mg/kg, im administered as single dose and measured after 14 days. In kind it is organism-based. As to conditions: in vivo, 336 h. Also on record: dose 90 mg/kg, route intramuscular. The essentials:
as §1

Data set [6] relates to Influenza A virus. Put plainly: Antiviral activity against oseltamivir-resistant Influenza A/WSN/33 (H1N1) virus expressing neuraminidase H274Y mutant gene infected in BALB/c mouse assessed as log reduction in lung viral titer at 90 mg/kg, im administered as single dose and measured after 4 days. The data set is classed as functional, A/WSN/1933(H1N1). As to conditions: route intramuscular. Summed up: as §3

Data set [7] concerns Influenza A virus. Description: Antiviral activity against oseltamivir-resistant Influenza A/WSN/33 (H1N1) virus expressing neuraminidase H274Y mutant gene infected in BALB/c mouse assessed as log reduction in lung viral titer at 45 mg/kg, im once daily for 5 days. The data set is classed as functional, A/WSN/1933(H1N1). As to conditions: route intramuscular. Summed up: as §3

The subject of data set [8] is Mus musculus. Put plainly: Toxicity against oseltamivir-resistant Influenza A/WSN/33 (H1N1) virus expressing neuraminidase H274Y mutant gene infected BALB/c mouse assessed as weight loss at 45 mg/kg, im administered as single dose and measured after 6 days. The data set is classed as organism-based. Also noted: dose 45 mg/kg, route intramuscular. As to conditions: in vivo, 144 h. The essentials:
as §1

In data set [9] the test system is Influenza A virus. Put plainly: Antiviral activity against oseltamivir-resistant Influenza A/WSN/33 (H1N1) virus expressing neuraminidase H274Y mutant gene infected in BALB/c mouse assessed as survival of mouse at 45 mg/kg, im administered as single dose. The data set is classed as functional, organism-based. Also noted: dose 45 mg/kg. As to conditions: A/WSN/1933(H1N1). Summed up: as §2

As for `CCC(CC)[C@H](NC(C)=O)[C@@H]1[C@H](O)[C@@H](C(=O)O)C[C@H]1NC(=N)N` [PERAMIVIR ANHYDROUS], the Activity entry is listed as “Non-toxic” with Mus musculus [1], “Non-toxic” with Mus musculus [5] and “Toxic” in the data set with Mus musculus [8]. For the same compound, the result with Influenza A virus [2], in the data set with Influenza A virus [3] and in the data set with Influenza A virus [9] was inactive. Moreover, the FC in the data set with Influenza A virus [4], in the data set with Influenza A virus [6] and in the data set on Influenza A virus [7] was 1.5 in each case.
